Experimental data taken from ChEMBL document CHEMBL4376814, “Novel cyclin-dependent kinase 9 (CDK9) inhibitor with suppression of cancer stemness activity against non-small-cell lung cancer” (Eur J Med Chem, 2019).
Activity calls are given as the source filed them. The rule behind the calls is not given here.

Tests used:
NCI-H1299 = experiment: Antiproliferative activity against human H1299 cells assessed as inhibition of cell viability after 72 hrs by CCK-8 assay; format: functional, cell-based; conditions: NCI-H1299, 72 h
Summary of the method: (§1)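 Cells kept at 37 °C, 5% CO2 in DMEM or RPMI-1640 with 10% FBS and 1% penicillin/streptomycin, then seeded at 3000 cells/well (adherent) or 10,000 cells/well (suspension). Exposed to a range of concentrations for 72 h. CCK-8 added for 1-4 h before reading A450. […] Three independent experiments.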

CDK9/cyclin T1 = CDK9/cyclin T1 (Homo sapiens, UniProt P50750); experiment: Inhibition of recombinant full-length human CDK9/cyclinT1 using KTFCGTPEYLAPEVRREPRILSEEEQEMFRDFDYIADWC peptide as substrate measured after 40 mins in presence of [gamma33P]ATP by scintillation counting method; format: protein-complex assay
Summary of the method: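 IC50 against CDK9/cyclin T1, determined by the outsourced Eurofins KinaseProfiler service. Values are the mean of two independent experiments.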

[1] = target: Receptor-interacting serine/threonine-protein kinase 2 (Homo sapiens) (UniProt O43353); experiment: Inhibition of human RIPK2 (1 to 299 residues) at 1 uM using myelin basic protein as substrate measured after 120 mins in presence of [gamma33P]ATP by scintillation counting method relative to control
Summary of the method: (§2)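 Percent inhibition of kinase activity at a single compound concentration, measured by the outsourced Eurofins KinaseProfiler panel. Values are the mean of two independent experiments.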

[2] = target: Leukocyte tyrosine kinase receptor (Homo sapiens) (UniProt P29376); experiment: Inhibition of recombinant human LTK (450 to end residues) at 1 uM using GEEPLYWSFPAKKK as substrate measured after 40 mins in presence of [gamma33P]ATP by scintillation counting method relative to control
[3] = target: Tyrosine-protein kinase Fyn (Homo sapiens) (UniProt P06241); experiment: Inhibition of recombinant full-length human Fyn at 1 uM using KVEKIGEGTYGVVYK as substrate measured after 40 mins in presence of [gamma33P]ATP by scintillation counting method relative to control
[4] = tested on: Dual specificity protein kinase TTK (Homo sapiens), P33981 [S389A]; experiment: Inhibition of recombinant full-length human TTK S389A mutant at 1 uM using MBP as substrate measured after 40 mins in presence of [gamma33P]ATP by scintillation counting method relative to control
[5] = target: SRSF protein kinase 2 (Homo sapiens) (UniProt P78362); experiment: Inhibition of human SRPK2 (46 to end residues) at 1 uM using RSRSRSRSRSRSRSR as substrate measured after 40 mins in presence of [gamma33P]ATP by scintillation counting method relative to control; summary of the method: as §2
SiHa = experiment: Antiproliferative activity against human SiHa cells assessed as inhibition of cell viability at 10 uM after 72 hrs by CCK-8 assay relative to control; format: functional
Summary of the method: (§3)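 Single-concentration viability screen using CCK-8. Cells were seeded at 3000/well and treated for 72 h. A450 read after 1-4 h with reagent. Percent inhibition calculated against untreated control and blank wells as (Ac−As)/(Ac−Ab)×100%.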

Jurkat = experiment: Antiproliferative activity against human Jurkat cells assessed as inhibition of cell viability after 72 hrs by CCK-8 assay; format: functional, cell-based; summary of the method: as §1
[6] = target: Dual specificity tyrosine-phosphorylation-regulated kinase 2 (Homo sapiens) (UniProt Q92630); experiment: Inhibition of recombinant full-length human DYRK2 at 1 uM using casein as substrate measured after 40 mins in presence of [gamma33P]ATP by scintillation counting method relative to control
[7] = target: Cyclin-dependent kinase 14/Cyclin-Y (Homo sapiens) (UniProt O94921+Q8ND76); experiment: Inhibition of human CDK14/cyclinY at 1 uM by radiometric method relative to control; format: protein-complex assay; summary of the method: as §2
[8] = target: Eukaryotic translation initiation factor 2-alpha kinase 1 (Homo sapiens) (UniProt Q9BQI3); experiment: Inhibition of recombinant human HRI (140 to end residues) at 1 uM using RSRSRSRSRSRSRSR as substrate measured after 120 mins in presence of [gamma33P]ATP by scintillation counting method relative to control
HepG2 [9] = experiment: Antiproliferative activity against human HepG2 cells assessed as inhibition of cell viability at 10 uM after 72 hrs by CCK-8 assay relative to control; format: functional; conditions: HepG2, 72 h; summary of the method: as §3
HepG2 [10] = experiment: Antiproliferative activity against human HepG2 cells assessed as inhibition of cell viability at 500 nM after 72 hrs by CCK-8 assay relative to control; format: functional; conditions: HepG2, 72 h; summary of the method: as §3
[11] = target: Cyclin-dependent kinase-like 4 (Homo sapiens) (UniProt Q5MAI5); experiment: Inhibition of human CDKL4 at 1 uM at 1 uM by radiometric method relative to control; summary of the method: as §2
A549 = experiment: Induction of cell cycle arrest in human A549 cells assessed as increase in accumulation of cells at G2/M phase at 1 uM after 24 hrs by propidium iodide/RNase staining based flow cytometric analysis; format: functional
Summary of the method: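 A549 and H1299 plated at 5×10^5 cells/mL in 6-well plates, treated after adherence for 24 h. Washed with PBS, fixed overnight in ice-cold 75% ethanol, stained with propidium iodide plus RNase A for 30 min at 37 °C, analysed by flow cytometry for phase distribution. Means ± SD, three independent experiments.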

Hep 3B2 = experiment: Antiproliferative activity against human Hep3B cells assessed as inhibition of cell viability after 72 hrs by CCK-8 assay; format: functional, cell-based; summary of the method: as §1
[12] = tested on: Proto-oncogene tyrosine-protein kinase receptor Ret (Homo sapiens), P07949 [V804L]; experiment: Inhibition of human Ret V804L mutant (658 to end residues) at 1 uM using KKKVSRSGLYRSPSMPENLNRPR as substrate measured after 40 mins in presence of [gamma33P]ATP by scintillation counting method relative to control; summary of the method: as §2
[13] = target: Ribosomal protein S6 kinase alpha-5 (Homo sapiens) (UniProt O75582); experiment: Inhibition of recombinant human MSK1 (2 to end residues) at 1 uM using GRPRTSSFAEGKK as substrate measured after 40 mins in presence of [gamma33P]ATP by scintillation counting method relative to control
[14] = target: Tyrosine-protein kinase receptor TYRO3 (Homo sapiens) (UniProt Q06418); experiment: Inhibition of human RSE (451 to end residues) at 1 uM using KVEKIGEGTYGVVYK as substrate measured after 40 mins in presence of [gamma33P]ATP by scintillation counting method relative to control; summary of the method: as §2
[15] = target: Phosphatidylinositol 5-phosphate 4-kinase type-2 alpha (Homo sapiens) (UniProt P48426); experiment: Inhibition of recombinant full-length human PIP4K2alpha at 1 uM using phosphatidylinositol 5-phosphate as substrate measured after 40 mins by HTRF assay relative to control
[16] = tested on: eIF-2-alpha kinase GCN2 (Homo sapiens), Q9P2K8 [E556G]; experiment: Inhibition of recombinant full-length human GCN2 E556G mutant at 1 uM using RSRSRSRSRSRSRSR as substrate measured after 40 mins in presence of [gamma33P]ATP by scintillation counting method relative to control
[17] = target: Serine-protein kinase ATM (Homo sapiens) (UniProt Q13315); experiment: Inhibition of recombinant full-length human ATM at 1 uM using GST-cMyc-p53 as substrate measured after 40 mins by ELISA relative to control

Tyrosine-protein kinase Fyn (Homo sapiens), sequence (P06241 2-537 limits assumed): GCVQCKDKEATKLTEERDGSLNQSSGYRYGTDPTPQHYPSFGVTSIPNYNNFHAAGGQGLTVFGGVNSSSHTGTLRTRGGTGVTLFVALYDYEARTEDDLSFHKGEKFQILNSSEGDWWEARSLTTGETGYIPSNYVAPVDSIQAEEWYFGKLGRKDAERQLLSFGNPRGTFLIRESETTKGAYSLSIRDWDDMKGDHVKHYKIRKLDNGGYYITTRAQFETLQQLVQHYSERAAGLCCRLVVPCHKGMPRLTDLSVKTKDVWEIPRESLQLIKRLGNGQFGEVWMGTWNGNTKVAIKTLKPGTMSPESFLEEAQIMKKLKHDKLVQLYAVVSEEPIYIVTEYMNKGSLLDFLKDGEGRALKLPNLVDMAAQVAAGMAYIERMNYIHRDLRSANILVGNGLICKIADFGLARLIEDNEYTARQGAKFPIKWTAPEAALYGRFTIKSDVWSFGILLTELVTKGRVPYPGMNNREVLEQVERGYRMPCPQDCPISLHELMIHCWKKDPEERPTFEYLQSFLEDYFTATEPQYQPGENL
Leukocyte tyrosine kinase receptor (Homo sapiens), sequence (P29376 whole entry): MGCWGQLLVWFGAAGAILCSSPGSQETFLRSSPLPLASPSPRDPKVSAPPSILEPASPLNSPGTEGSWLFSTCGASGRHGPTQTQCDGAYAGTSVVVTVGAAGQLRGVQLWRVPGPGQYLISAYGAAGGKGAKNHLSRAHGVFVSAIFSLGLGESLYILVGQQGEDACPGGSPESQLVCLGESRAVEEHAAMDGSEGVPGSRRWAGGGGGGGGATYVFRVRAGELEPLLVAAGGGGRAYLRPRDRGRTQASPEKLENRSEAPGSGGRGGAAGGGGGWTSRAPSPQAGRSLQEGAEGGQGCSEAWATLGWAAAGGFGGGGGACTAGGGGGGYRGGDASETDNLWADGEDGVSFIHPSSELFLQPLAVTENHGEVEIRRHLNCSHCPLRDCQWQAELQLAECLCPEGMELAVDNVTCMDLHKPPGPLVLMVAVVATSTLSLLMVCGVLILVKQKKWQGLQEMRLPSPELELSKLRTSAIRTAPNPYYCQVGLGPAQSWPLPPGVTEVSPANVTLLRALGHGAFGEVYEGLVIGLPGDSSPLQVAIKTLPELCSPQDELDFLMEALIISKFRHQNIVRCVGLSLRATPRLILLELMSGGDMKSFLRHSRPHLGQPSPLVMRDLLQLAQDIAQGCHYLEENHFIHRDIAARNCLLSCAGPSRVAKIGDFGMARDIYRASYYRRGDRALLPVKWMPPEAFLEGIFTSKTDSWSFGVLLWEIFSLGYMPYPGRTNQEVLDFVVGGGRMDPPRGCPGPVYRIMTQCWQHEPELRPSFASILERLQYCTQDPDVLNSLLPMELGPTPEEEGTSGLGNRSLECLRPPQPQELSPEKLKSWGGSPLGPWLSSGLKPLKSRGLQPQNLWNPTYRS
Receptor-interacting serine/threonine-protein kinase 2 (Homo sapiens), sequence (O43353 whole entry, the tested form may be a part): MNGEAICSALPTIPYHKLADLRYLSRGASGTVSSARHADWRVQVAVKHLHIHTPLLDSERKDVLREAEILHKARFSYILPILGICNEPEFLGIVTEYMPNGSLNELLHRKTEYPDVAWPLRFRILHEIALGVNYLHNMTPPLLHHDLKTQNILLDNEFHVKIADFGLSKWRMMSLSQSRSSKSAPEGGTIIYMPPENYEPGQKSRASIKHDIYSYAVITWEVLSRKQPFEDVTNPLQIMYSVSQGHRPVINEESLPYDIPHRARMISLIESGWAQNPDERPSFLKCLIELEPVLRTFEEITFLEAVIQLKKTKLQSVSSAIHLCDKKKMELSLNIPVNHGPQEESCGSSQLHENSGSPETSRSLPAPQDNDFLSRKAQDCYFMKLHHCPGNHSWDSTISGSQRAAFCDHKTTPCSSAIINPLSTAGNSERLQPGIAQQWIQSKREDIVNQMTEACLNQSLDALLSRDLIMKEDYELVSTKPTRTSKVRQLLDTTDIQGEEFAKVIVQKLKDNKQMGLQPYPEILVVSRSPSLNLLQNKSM
CDK9/cyclin T1, sequence (O60563 whole entry): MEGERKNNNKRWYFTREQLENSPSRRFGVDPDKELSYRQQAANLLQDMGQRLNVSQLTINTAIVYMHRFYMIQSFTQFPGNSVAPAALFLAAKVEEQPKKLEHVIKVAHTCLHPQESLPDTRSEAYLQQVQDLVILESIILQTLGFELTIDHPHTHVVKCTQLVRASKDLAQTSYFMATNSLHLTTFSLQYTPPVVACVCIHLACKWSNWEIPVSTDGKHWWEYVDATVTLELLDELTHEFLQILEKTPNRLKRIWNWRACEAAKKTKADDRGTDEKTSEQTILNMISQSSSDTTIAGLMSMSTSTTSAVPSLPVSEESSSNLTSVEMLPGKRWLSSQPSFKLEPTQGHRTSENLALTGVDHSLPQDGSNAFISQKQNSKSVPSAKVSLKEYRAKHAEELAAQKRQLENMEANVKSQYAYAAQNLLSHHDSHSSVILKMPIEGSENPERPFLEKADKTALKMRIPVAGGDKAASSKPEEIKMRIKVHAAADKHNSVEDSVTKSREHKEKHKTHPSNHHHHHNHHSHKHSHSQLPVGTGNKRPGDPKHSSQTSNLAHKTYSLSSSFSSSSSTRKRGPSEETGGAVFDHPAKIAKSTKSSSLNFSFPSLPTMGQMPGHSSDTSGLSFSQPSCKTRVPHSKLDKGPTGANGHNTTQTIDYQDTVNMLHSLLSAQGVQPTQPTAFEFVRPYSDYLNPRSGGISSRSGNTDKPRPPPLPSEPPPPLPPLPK
CDK9/cyclin T1, sequence (P50750 whole entry): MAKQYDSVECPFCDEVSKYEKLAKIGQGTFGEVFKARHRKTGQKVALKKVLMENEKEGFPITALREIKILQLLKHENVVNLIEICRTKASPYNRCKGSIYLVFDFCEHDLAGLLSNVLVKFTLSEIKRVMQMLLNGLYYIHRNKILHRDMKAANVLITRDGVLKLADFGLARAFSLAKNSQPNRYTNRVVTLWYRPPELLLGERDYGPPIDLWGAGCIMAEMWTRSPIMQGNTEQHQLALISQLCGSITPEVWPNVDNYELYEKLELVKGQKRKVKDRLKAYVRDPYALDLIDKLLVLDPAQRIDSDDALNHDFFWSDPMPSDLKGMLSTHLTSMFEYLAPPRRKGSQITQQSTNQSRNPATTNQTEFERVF
Ribosomal protein S6 kinase alpha-5 (Homo sapiens), sequence (O75582 whole entry, looked up): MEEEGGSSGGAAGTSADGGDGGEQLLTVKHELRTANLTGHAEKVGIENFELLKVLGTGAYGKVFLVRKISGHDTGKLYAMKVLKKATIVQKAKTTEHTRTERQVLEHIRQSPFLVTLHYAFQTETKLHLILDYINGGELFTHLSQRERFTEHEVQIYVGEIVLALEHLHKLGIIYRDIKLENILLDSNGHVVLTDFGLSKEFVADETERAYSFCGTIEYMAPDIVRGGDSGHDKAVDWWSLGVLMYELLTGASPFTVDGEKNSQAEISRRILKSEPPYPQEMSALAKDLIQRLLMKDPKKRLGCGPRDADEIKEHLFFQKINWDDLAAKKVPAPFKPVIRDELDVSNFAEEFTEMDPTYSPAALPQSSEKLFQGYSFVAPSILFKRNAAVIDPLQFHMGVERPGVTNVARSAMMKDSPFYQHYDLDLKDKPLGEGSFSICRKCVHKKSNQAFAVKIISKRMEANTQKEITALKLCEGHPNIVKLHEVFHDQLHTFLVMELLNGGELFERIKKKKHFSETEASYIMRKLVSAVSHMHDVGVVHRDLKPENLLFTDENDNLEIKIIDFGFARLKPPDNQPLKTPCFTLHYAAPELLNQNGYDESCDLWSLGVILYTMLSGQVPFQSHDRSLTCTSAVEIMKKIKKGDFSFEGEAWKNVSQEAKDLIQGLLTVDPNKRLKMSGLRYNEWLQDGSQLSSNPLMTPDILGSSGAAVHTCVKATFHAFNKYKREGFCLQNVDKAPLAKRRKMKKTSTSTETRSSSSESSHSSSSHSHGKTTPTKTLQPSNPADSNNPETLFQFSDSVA
SRSF protein kinase 2 (Homo sapiens), sequence (P78362 whole entry, looked up): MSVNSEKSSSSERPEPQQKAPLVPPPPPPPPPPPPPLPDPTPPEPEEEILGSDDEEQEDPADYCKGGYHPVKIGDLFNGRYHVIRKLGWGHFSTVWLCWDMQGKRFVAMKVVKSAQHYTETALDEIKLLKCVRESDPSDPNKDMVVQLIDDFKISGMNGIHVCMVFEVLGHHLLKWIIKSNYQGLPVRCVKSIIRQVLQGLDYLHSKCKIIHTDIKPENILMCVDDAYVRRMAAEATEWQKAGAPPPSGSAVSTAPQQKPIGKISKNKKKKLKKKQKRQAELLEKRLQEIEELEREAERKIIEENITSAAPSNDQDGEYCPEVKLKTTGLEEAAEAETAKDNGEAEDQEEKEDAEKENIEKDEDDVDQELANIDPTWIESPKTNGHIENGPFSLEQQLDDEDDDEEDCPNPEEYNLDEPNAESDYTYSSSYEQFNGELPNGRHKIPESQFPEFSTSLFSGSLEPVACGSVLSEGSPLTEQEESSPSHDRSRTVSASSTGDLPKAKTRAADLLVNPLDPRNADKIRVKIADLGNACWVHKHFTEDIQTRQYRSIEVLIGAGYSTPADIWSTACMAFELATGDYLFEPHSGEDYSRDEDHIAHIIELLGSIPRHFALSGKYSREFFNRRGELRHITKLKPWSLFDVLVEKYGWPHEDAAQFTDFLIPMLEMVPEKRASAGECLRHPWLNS
Phosphatidylinositol 5-phosphate 4-kinase type-2 alpha (Homo sapiens), sequence (P48426 whole entry): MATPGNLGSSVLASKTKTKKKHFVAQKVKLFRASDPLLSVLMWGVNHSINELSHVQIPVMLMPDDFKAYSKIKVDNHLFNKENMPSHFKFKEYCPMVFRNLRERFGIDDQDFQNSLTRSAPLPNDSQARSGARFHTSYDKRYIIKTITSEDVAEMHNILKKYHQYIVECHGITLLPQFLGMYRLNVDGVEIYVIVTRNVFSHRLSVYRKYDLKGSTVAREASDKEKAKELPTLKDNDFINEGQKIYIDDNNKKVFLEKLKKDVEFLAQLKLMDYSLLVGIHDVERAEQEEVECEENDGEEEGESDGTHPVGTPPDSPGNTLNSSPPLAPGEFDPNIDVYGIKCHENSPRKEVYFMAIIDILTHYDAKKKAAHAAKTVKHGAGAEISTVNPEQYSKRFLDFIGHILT

## CN(C)C(=O)c1cc2cnc(Nc3ccc(NC(=O)CCCCCCCN=C=S)cc3)nc2n1C1CCCC1
NCI-H1299
  IC50: 203 nM
CDK9/cyclin T1
  IC50: 11 nM
[1]
  inhibition: 24%
[2]
  inhibition: 33%
[3]
  inhibition: 2%
[4]
  inhibition: 76%
[5]
  inhibition: 4%
SiHa
  inhibition at 10 µM: 97%
Jurkat
  IC50: 3430 nM
[6]
  inhibition: -1%
[7]
  inhibition: 56%
[8]
  inhibition: 30%
HepG2 [9]
  inhibition at 10 µM: 76%
HepG2 [10]
  inhibition at 0.5 µM: 23%
[11]
  inhibition: 25%
A549
  Activity: Active
Hep 3B2
  IC50: 5610 nM
[12]
  inhibition: 46%
[13]
  inhibition: 5%
[14]
  inhibition: 26%
[15]
  inhibition: 0%
[16]
  inhibition: 0%
[17]
  inhibition: 6%
